Results on 28 compounds are retold here after ChEMBL document CHEMBL4627406, “Amino Acids Bearing Aromatic or Heteroaromatic Substituents as a New Class of Ligands for the Lysosomal Sialic Acid Transporter Sialin” (J Med Chem, 2020).

Active and inactive are the calls of the source. The rule behind the calls is not given here.

Experiment [1] deals with T1, Sialin (Homo sapiens) (UniProt Q9NRA2).
T1 sequence (whole entry): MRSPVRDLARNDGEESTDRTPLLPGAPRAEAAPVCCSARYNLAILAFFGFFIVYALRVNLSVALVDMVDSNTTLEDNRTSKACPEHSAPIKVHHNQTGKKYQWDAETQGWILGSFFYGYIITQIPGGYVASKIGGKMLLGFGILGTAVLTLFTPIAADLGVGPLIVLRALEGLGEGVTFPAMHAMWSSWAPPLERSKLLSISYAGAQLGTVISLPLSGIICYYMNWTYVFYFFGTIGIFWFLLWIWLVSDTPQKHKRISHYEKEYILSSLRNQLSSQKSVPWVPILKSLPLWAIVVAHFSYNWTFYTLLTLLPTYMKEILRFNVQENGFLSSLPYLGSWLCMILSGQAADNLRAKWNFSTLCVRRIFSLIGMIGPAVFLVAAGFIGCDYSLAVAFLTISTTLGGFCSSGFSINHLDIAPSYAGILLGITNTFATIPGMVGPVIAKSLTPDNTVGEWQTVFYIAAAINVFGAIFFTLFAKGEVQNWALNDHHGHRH
The experiment is described as follows: Inhibition of human recombinant-Sialin expressed in HEK293 cells assessed as reduction in [3H]Neu5Ac uptake at 30 to 300 uM incubated for 15 mins by liquid scintillation counting method. It is filed as cell-based. In a few lines:
(§1)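 HEK293 cells expressing EGFP-human sialin L22G/L23G (sorting mutant at the plasma membrane), assayed 2 days after lipofection. Uptake of [3H]Neu5Ac (12.5 nM) over 15 min at room temperature in MES-Na+ pH 5.0 with inhibitor added together with tracer. Cells washed twice ice-cold, radioactivity counted by liquid scintillation. Dose-response run in triplicate, two to three independent experiments.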

Experiment [2] deals with T1, Sialin (Homo sapiens). In words: Inhibition of human recombinant-Sialin expressed in HEK293 cells assessed as reduction in [3H]Neu5Ac uptake at 30 uM incubated for 15 mins by liquid scintillation counting method. It is filed as cell-based. In a few lines: as §1

Regarding `O=C(NCCCC[C@H](NC(=O)OCC1c2ccccc2-c2ccccc21)C(=O)O)OCc1ccccc1`, at Sialin (Homo sapiens) [1], the inhibition result was “Active”.
Consider `O=C(O)CN(CC(=O)O)c1ccccc1OCCOc1ccccc1N(CC(=O)O)CC(=O)O`, for which, on Sialin (Homo sapiens) [1], the inhibition result is “Active”.
With `O=C(Cc1cc(=O)oc2c3c4c(cc12)CCCN4CCC3)N[C@@H](CCCCNC(=O)OCc1ccccc1)C(=O)O`, the inhibition entry at Sialin (Homo sapiens) [2] is “Active”.
Take `O=C(NCCCC[C@H](NC(=O)OCc1cc(=O)oc2cc(O)ccc12)C(=O)O)OCc1ccccc1`: the inhibition result on Sialin (Homo sapiens) [2] is “Active”.
With `O=C(O)[C@@H]1OCCOCCO[C@@H](C(=O)O)[C@H](C(=O)O)OCCOCCO[C@H]1C(=O)O`, the inhibition entry on Sialin (Homo sapiens) [1] is “Active”.
For `O=C(N[C@@H](CS)C(=O)O)OCC1c2ccccc2-c2ccccc21`, the inhibition entry on Sialin (Homo sapiens) [2] is “Active”.
On to `Cc1cc(C)cc(C(=O)N(C)[C@H](Cc2ccc(-c3ccccc3)cc2)C(=O)N[C@@H](Cc2c[nH]c3ccccc23)C(=O)O)c1`, for which the inhibition entry on Sialin (Homo sapiens) [1] is “Active”.
In the case of `O=C(O)CN(CC(=O)O)Cc1cc2c(cc1O)Oc1cc(O)c(CN(CC(=O)O)CC(=O)O)cc1C21OC(=O)c2ccccc21`, the inhibition result on Sialin (Homo sapiens) [1] is “Active”.
`O=C(NCCCC[C@H](NC(=O)c1cc(=O)[nH]c2ccccc12)C(=O)O)OCc1ccccc1`: the inhibition entry at Sialin (Homo sapiens) [2] is “inactive”.
In the case of `O=C(NCCCC[C@H](NC(=O)OCC1c2ccccc2-c2ccccc21)C(=O)O)OCC1c2ccccc2-c2ccccc21`, on Sialin (Homo sapiens) [2], the inhibition entry was “inactive”.
As to `CN(C)c1ccc2c(CC(=O)NCCCC[C@H](NC(=O)OCC3c4ccccc4-c4ccccc43)C(=O)O)cc(=O)oc2c1`, the inhibition entry at Sialin (Homo sapiens) [2] was “Active”.
Take `CC(C)(C)Oc1ccc(C[C@H](NC(=O)OCC2c3ccccc3-c3ccccc32)C(=O)O)cc1`: the inhibition result at Sialin (Homo sapiens) [2] is “Active”.
For the compound `CC(C)(C)OC(=O)C[C@H](NC(=O)OCC1c2ccccc2-c2ccccc21)C(=O)O`, the inhibition entry on Sialin (Homo sapiens) [2] was “Active”.
Consider `CN(Cc1cnc2nc(N)nc(N)c2n1)c1ccc(C(=O)N[C@@H](CCC(=O)O)C(=O)O)cc1`, for which, on Sialin (Homo sapiens) [1], the inhibition entry was “Active”.
Take `COC(=O)CC[C@H](NC(=O)OCC1c2ccccc2-c2ccccc21)C(=O)O`: the inhibition entry on Sialin (Homo sapiens) [1] is “Dose-dependent effect”. In addition, the inhibition entry on Sialin (Homo sapiens) [2] is “Active”.
As to `CC[C@H](C)[C@H](NC(=O)OCC1c2ccccc2-c2ccccc21)C(=O)O`, the inhibition entry at Sialin (Homo sapiens) [2] was “Active”.
As for `O=C(N[C@@H](CSCc1ccccc1)C(=O)O)OCC1c2ccccc2-c2ccccc21`, at Sialin (Homo sapiens) [2], the inhibition result is “inactive”.
On the same count and under the same terms, the entry for `O=C(N[C@@H](Cc1ccccc1)C(=O)O)OCC1c2ccccc2-c2ccccc21` is “Active”.
Consider `O=C(N[C@@H](CSCc1cc(=O)oc2cc(O)c(Cl)cc12)C(=O)O)OCC1c2ccccc2-c2ccccc21`, for which, at Sialin (Homo sapiens) [1], the inhibition result was “Dose-dependent effect”. At Sialin (Homo sapiens) [2], the inhibition result was “Active”.
For the compound `CN(C)c1ccc2c(CC(=O)N[C@@H](CCCCNC(=O)OCc3ccccc3)C(=O)O)cc(=O)oc2c1`, at Sialin (Homo sapiens) [2], the inhibition entry was “Active”.
Same read-out and setting: the entry for `O=C(OCc1cc(=O)oc2cc(O)ccc12)OCC1c2ccccc2-c2ccccc21` is “inactive”; for `CC(C)(C)SC[C@H](NC(=O)OCC1c2ccccc2-c2ccccc21)C(=O)O` it is “Active”.
As to `O=C(O)[C@@H]1CCCN1C(=O)OCC1c2ccccc2-c2ccccc21`, the inhibition result on Sialin (Homo sapiens) [2] is “inactive”.
In the case of `O=C(Cc1cc(=O)oc2cc(O)ccc12)N[C@@H](CCCCNC(=O)OCc1ccccc1)C(=O)O`, the inhibition result on Sialin (Homo sapiens) [2] is “Active”.
Same read-out and setting: the same measure for `CC(C)CC(NC(=O)OCC1c2ccccc2-c2ccccc21)C(=O)O` (stereo not given): “Active”.
With `CC(C)(C)OC(=O)NCc1ccc(C[C@@H](NC(=O)OCC2c3ccccc3-c3ccccc32)C(=O)O)cc1`, the inhibition result on Sialin (Homo sapiens) [1] was “Active”.
With `COc1ccc(CSC[C@H](NC(=O)OCC2c3ccccc3-c3ccccc32)C(=O)O)cc1`, the inhibition entry at Sialin (Homo sapiens) [2] was “Active”.
As to `CCN(CC)c1ccc2c(CC(=O)N[C@@H](CCCCNC(=O)OCc3ccccc3)C(=O)O)cc(=O)oc2c1`, at Sialin (Homo sapiens) [2], the inhibition result was “Active”.
